Test results as given in paper PMC4716659 (European journal of medicinal chemistry, 2015).
≈ marks a conversion by molar mass, not a printed value. Entries after “also recorded” stand apart in the source; their conditions may differ.

Columns and labels:
S. aureus NRS107 (MRSA) [1] = test: MIC, broth microdilution; type: cell-based, Staphylococcus aureus; details: Staphylococcus aureus, MRSA|NRS107
S. aureus NRS19 (VISA) [2] = test: MIC, broth microdilution; type: cell-based, Staphylococcus aureus; details: Staphylococcus aureus, NRS19|VISA
S. aureus VRS5 (VRSA) [3] = test: MIC, broth microdilution; type: cell-based, Staphylococcus aureus; details: Staphylococcus aureus, VRSA
S. aureus VRS5 (VRSA) [4] = test: MBC, plating onto TSA; type: cell-based, Staphylococcus aureus; details: Staphylococcus aureus, VRSA
S. aureus NRS119 (MRSA) [5] = test: MBC, plating onto TSA; type: cell-based, Staphylococcus aureus; details: Staphylococcus aureus, MRSA|NRS119
S. aureus VRS4 (VRSA) [6] = test: MBC, plating onto TSA; type: cell-based, Staphylococcus aureus; details: Staphylococcus aureus, VRSA
S. aureus USA 400 (MRSA) [7] = test: MIC, broth microdilution; type: cell-based, Staphylococcus aureus; details: Staphylococcus aureus, MRSA|USA400
S. aureus VRS4 (VRSA) [8] = test: MIC, broth microdilution; type: cell-based, Staphylococcus aureus; details: Staphylococcus aureus, VRSA
S. aureus NRS119 (MRSA) [9] = test: MIC, broth microdilution; type: cell-based, Staphylococcus aureus; details: Staphylococcus aureus, MRSA|NRS119
[10] = test system: S. aureus ATCC 43300 (MRSA); test: MBC, plating onto TSA; type: cell-based, Staphylococcus aureus; details: Staphylococcus aureus, ATCC43300|MRSA
[11] = test system: human embryonic kidney (HEK293) cell line; test: In vitro cytotoxicity, MTS assay; details: 40 μg/mL
S. aureus VRS1 (VRSA) [12] = test: MIC, broth microdilution; type: cell-based, Staphylococcus aureus; details: Staphylococcus aureus, VRSA
S. aureus NRS37 (VISA) [13] = test: MBC, plating onto TSA; type: cell-based, Staphylococcus aureus; details: Staphylococcus aureus, NRS37|VISA
S. aureus USA500 (MRSA) [14] = test: MIC, broth microdilution; type: cell-based, Staphylococcus aureus; details: Staphylococcus aureus, MRSA|USA500
S. aureus NRS1 (VISA) [15] = test: MBC, plating onto TSA; type: cell-based, Staphylococcus aureus; details: Staphylococcus aureus, NRS1|VISA
S. aureus NRS107 (MRSA) [16] = test: MBC, plating onto TSA; type: cell-based, Staphylococcus aureus; details: Staphylococcus aureus, MRSA|NRS107
S. aureus USA300 (MRSA) [17] = test: MBC, plating onto TSA; type: cell-based, Staphylococcus aureus; details: Staphylococcus aureus, MRSA|USA300
S. aureus USA 400 (MRSA) [18] = test: MBC, plating onto TSA; type: cell-based, Staphylococcus aureus; details: Staphylococcus aureus, MRSA|USA400
S. aureus NRS194 (MRSA) [19] = test: MBC, plating onto TSA; type: cell-based, Staphylococcus aureus; details: Staphylococcus aureus, MRSA|NRS194
[20] = test system: methicillin-resistant Staphylococcus aureus (MRSA) ATCC 43300; test: MIC, broth microdilution; type: cell-based; details: Staphylococcus aureus, ATCC43300|MRSA
S. aureus NRS1 (VISA) [21] = test: MIC, broth microdilution; type: cell-based, Staphylococcus aureus; details: Staphylococcus aureus, NRS1|VISA
three VRSA strains = test: MIC against VRSA strains; type: cell-based; details: Staphylococcus aureus
S. aureus USA300 (MRSA) [22] = test: MIC, broth microdilution; type: cell-based, Staphylococcus aureus; details: Staphylococcus aureus, MRSA|USA300
S. aureus NRS19 (VISA) [23] = test: MBC, plating onto TSA; type: cell-based, Staphylococcus aureus; details: Staphylococcus aureus, NRS19|VISA
S. aureus VRS1 (VRSA) [24] = test: MBC, plating onto TSA; type: cell-based, Staphylococcus aureus; details: Staphylococcus aureus, VRSA
S. aureus NRS194 (MRSA) [25] = test: MIC, broth microdilution; type: cell-based, Staphylococcus aureus; details: Staphylococcus aureus, MRSA|NRS194
S. aureus NRS37 (VISA) [26] = test: MIC, broth microdilution; type: cell-based, Staphylococcus aureus; details: Staphylococcus aureus, NRS37|VISA
S. aureus USA500 (MRSA) [27] = test: MBC, plating onto TSA; type: cell-based, Staphylococcus aureus; details: Staphylococcus aureus, MRSA|USA500
two VISA isolates = test: MIC against VISA isolates; type: cell-based; details: Staphylococcus aureus
MRSA USA300 = test: Time-kill analysis; type: cell-based, Staphylococcus aureus; details: MRSA USA300, 3 × MIC, 37 °C
How it was run: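 Late-log-phase cells diluted to ~1 × 10^8 CFU/mL in MHB and exposed to test compound or vancomycin in triplicate at 37 °C. 20 μL samples taken at 0, 2, 4, 6, 8, 10, 12 and 24 h, serially diluted in PBS, and plated on TSA. Plates incubated 18–20 h at 37 °C, then viable CFU/mL counted. Data given as mean ± standard deviation.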

[28] = human, microsomes, pH 7.4

[H]/N=C(\N)NN=C(C)c1sc(-c2ccc(-c3ccc(C(F)(F)F)cc3)cc2)nc1C [22c, (E)-2-(1-(4-Methyl-2-(4′-(trifluoromethyl)-[1,1′-biphenyl]-4-yl)thiazol-5-yl)ethylidene)hydrazinecarboximidamide]
MIC (S. aureus NRS107 (MRSA) [1]): 3.3 mg/L (≈ 7.9 µM) | MIC (S. aureus NRS19 (VISA) [2]): 3.3 mg/L (≈ 7.9 µM) | MIC (S. aureus VRS5 (VRSA) [3]): 6.7 mg/L (≈ 16 µM) | MBC (S. aureus VRS5 (VRSA) [4]): 6.7 mg/L (≈ 16 µM) | MBC (S. aureus NRS119 (MRSA) [5]): 6.7 mg/L (≈ 16 µM) | MBC (S. aureus VRS4 (VRSA) [6]): 6.7 mg/L (≈ 16 µM) | MIC (S. aureus USA 400 (MRSA) [7]): 6.7 mg/L (≈ 16 µM) | MIC (S. aureus VRS4 (VRSA) [8]): 6.7 mg/L (≈ 16 µM) | MIC (S. aureus NRS119 (MRSA) [9]): 6.7 mg/L (≈ 16 µM) | MBC [10]: 3.3 mg/L (≈ 7.9 µM) | toxicity to mammalian cells (MTS assay) [11]: toxic | MIC (S. aureus VRS1 (VRSA) [12]): 6.7 mg/L (≈ 16 µM) | MBC (S. aureus NRS37 (VISA) [13]): 3.3 mg/L (≈ 7.9 µM) | MIC (S. aureus USA500 (MRSA) [14]): 3.3 mg/L (≈ 7.9 µM) | MBC (S. aureus NRS1 (VISA) [15]): 3.3 mg/L (≈ 7.9 µM) | MBC (S. aureus NRS107 (MRSA) [16]): 6.7 mg/L (≈ 16 µM) | MBC (S. aureus USA300 (MRSA) [17]): 6.7 mg/L (≈ 16 µM) | MBC (S. aureus USA 400 (MRSA) [18]): 13.3 mg/L (≈ 31.9 µM) | MBC (S. aureus NRS194 (MRSA) [19]): 13.3 mg/L (≈ 31.9 µM) | MIC ([20]; MRSA ATCC 43300): 3.3 mg/L (≈ 7.9 µM) | MIC (S. aureus NRS1 (VISA) [21]): 3.3 mg/L (≈ 7.9 µM) | MIC (three VRSA strains): 6.7 mg/L (≈ 16 µM) | MIC (S. aureus USA300 (MRSA) [22]): 6.7 mg/L (≈ 16 µM) | MBC (S. aureus NRS19 (VISA) [23]): 3.3 mg/L (≈ 7.9 µM) | MBC (S. aureus VRS1 (VRSA) [24]): 6.7 mg/L (≈ 16 µM) | MIC (S. aureus NRS194 (MRSA) [25]): 6.7 mg/L (≈ 16 µM) | MIC (S. aureus NRS37 (VISA) [26]): 3.3 mg/L (≈ 7.9 µM) | MBC (S. aureus USA500 (MRSA) [27]): 3.3 mg/L (≈ 7.9 µM)

CN[C@H](CC(C)C)C(=O)N[C@H]1C(=O)N[C@@H](CC(N)=O)C(=O)N[C@H]2C(=O)N[C@H]3C(=O)N[C@H](C(=O)N[C@H](C(=O)O)c4cc(O)cc(O)c4-c4cc3ccc4O)[C@H](O)c3ccc(c(Cl)c3)Oc3cc2cc(c3O[C@@H]2O[C@H](CO)[C@@H](O)[C@H](O)[C@H]2O[C@H]2C[C@](C)(N)[C@H](O)[C@H](C)O2)Oc2ccc(cc2Cl)[C@H]1O [Vancomycin, reference compound]
MIC (S. aureus NRS107 (MRSA) [1]): < 1.5 mg/L | MIC (S. aureus NRS19 (VISA) [2]): < 1.5 mg/L | MIC (S. aureus VRS5 (VRSA) [3]): > 190 mg/L | MBC (S. aureus VRS5 (VRSA) [4]): > 190 mg/L | MBC (S. aureus NRS119 (MRSA) [5]): < 1.5 mg/L | MBC (S. aureus VRS4 (VRSA) [6]): > 190 mg/L | MIC (two VISA isolates): 3 mg/L (≈ 2.07 µM) | MIC (S. aureus USA 400 (MRSA) [7]): 0.7 mg/L (≈ 0.483 µM) | MIC (S. aureus VRS4 (VRSA) [8]): > 190 mg/L | MIC (S. aureus NRS119 (MRSA) [9]): < 1.5 mg/L | MBC [10]: 0.7 mg/L (≈ 0.483 µM) | MIC (S. aureus VRS1 (VRSA) [12]): > 190 mg/L | time to completely eradicate MRSA growth (MRSA USA300): 24 h | MBC (S. aureus NRS37 (VISA) [13]): 3 mg/L (≈ 2.07 µM) | MIC (S. aureus USA500 (MRSA) [14]): 0.7 mg/L (≈ 0.483 µM) | MBC (S. aureus NRS1 (VISA) [15]): 3 mg/L (≈ 2.07 µM) | MBC (S. aureus NRS107 (MRSA) [16]): < 1.5 mg/L | MBC (S. aureus USA300 (MRSA) [17]): 0.7 mg/L (≈ 0.483 µM) | MBC (S. aureus USA 400 (MRSA) [18]): 0.7 mg/L (≈ 0.483 µM) | MBC (S. aureus NRS194 (MRSA) [19]): 0.7 mg/L (≈ 0.483 µM) | MIC [20]: 0.7 mg/L (≈ 0.483 µM) | MIC (S. aureus NRS1 (VISA) [21]): 3 mg/L (≈ 2.07 µM) | MIC (three VRSA strains): > 190 mg/L | MIC (S. aureus USA300 (MRSA) [22]): 0.7 mg/L (≈ 0.483 µM) | MBC (S. aureus NRS19 (VISA) [23]): < 1.5 mg/L | MBC (S. aureus VRS1 (VRSA) [24]): > 190 mg/L | MIC (S. aureus NRS194 (MRSA) [25]): 0.7 mg/L (≈ 0.483 µM) | MIC (S. aureus NRS37 (VISA) [26]): 3 mg/L (≈ 2.07 µM) | MBC (S. aureus USA500 (MRSA) [27]): 0.7 mg/L (≈ 0.483 µM)

CC(=O)CC(c1ccccc1)c1c(O)c2ccccc2oc1=O (stereo not shown) [Warfarin]
NADPH-dependent CLint [28]: 0.0 µL/min/mg | NADPH-free CLint [28]: 0.0 µL/min/mg

[H]/N=C(\N)NN=C(C)c1sc(-c2ccc(-c3cccc4ccccc34)cc2)nc1C [compound 25, (E)-2-(1-(4-Methyl-2-(4-(naphthalen-1-yl)phenyl)thiazol-5-yl)ethylidene)hydrazinecarboximidamide]
MIC (S. aureus NRS107 (MRSA) [1]): 1.6 mg/L (≈ 4 µM) | MIC (S. aureus NRS19 (VISA) [2]): 1.6 mg/L (≈ 4 µM) | MIC (S. aureus VRS5 (VRSA) [3]): 3.2 mg/L (≈ 8.01 µM) | MBC (S. aureus VRS5 (VRSA) [4]): 3.2 mg/L (≈ 8.01 µM) | MBC (S. aureus NRS119 (MRSA) [5]): 1.6 mg/L (≈ 4 µM) | MBC (S. aureus VRS4 (VRSA) [6]): 3.2 mg/L (≈ 8.01 µM) | MIC (two VISA isolates): 1.6 mg/L (≈ 4 µM) | MIC (S. aureus USA 400 (MRSA) [7]): 1.6 mg/L (≈ 4 µM) | MIC (S. aureus VRS4 (VRSA) [8]): 3.2 mg/L (≈ 8.01 µM) | MIC (S. aureus NRS119 (MRSA) [9]): 1.6 mg/L (≈ 4 µM) | MBC [10]: 1.6 mg/L (≈ 4 µM) | toxicity to mammalian cells (MTS assay) [11]: not toxic; also recorded: improved toxicity profile | MIC (S. aureus VRS1 (VRSA) [12]): 3.2 mg/L (≈ 8.01 µM) | time to completely eradicate MRSA growth (MRSA USA300): 10 h | MBC (S. aureus NRS37 (VISA) [13]): 1.6 mg/L (≈ 4 µM) | MIC (S. aureus USA500 (MRSA) [14]): 1.6 mg/L (≈ 4 µM) | MBC (S. aureus NRS1 (VISA) [15]): 1.6 mg/L (≈ 4 µM) | MBC (S. aureus NRS107 (MRSA) [16]): 1.6 mg/L (≈ 4 µM) | MBC (S. aureus USA300 (MRSA) [17]): 1.6 mg/L (≈ 4 µM) | MBC (S. aureus USA 400 (MRSA) [18]): 1.6 mg/L (≈ 4 µM) | MBC (S. aureus NRS194 (MRSA) [19]): 1.6 mg/L (≈ 4 µM) | MIC ([20]; MRSA ATCC 43300): 1.6 mg/L (≈ 4 µM) | MIC (S. aureus NRS1 (VISA) [21]): 1.6 mg/L (≈ 4 µM) | MIC (S. aureus USA300 (MRSA) [22]): 1.6 mg/L (≈ 4 µM) | MBC (S. aureus NRS19 (VISA) [23]): 1.6 mg/L (≈ 4 µM) | MBC (S. aureus VRS1 (VRSA) [24]): 3.2 mg/L (≈ 8.01 µM) | MIC (S. aureus NRS194 (MRSA) [25]): 1.6 mg/L (≈ 4 µM) | MIC (S. aureus NRS37 (VISA) [26]): 1.6 mg/L (≈ 4 µM) | MBC (S. aureus USA500 (MRSA) [27]): 3.2 mg/L (≈ 8.01 µM)
